We go through 4 molecules from ChEMBL document CHEMBL5614377, “Structure-based mapping of the histone-binding pocket of KDM4D using functionalized tetrazole and pyridine core compounds” (Eur J Med Chem, 2024).

Assay [1] concerns the target T1, Lysine-specific demethylase 4D (Homo sapiens, UniProt Q6B0I6).
T1 sequence (Q6B0I6 whole entry): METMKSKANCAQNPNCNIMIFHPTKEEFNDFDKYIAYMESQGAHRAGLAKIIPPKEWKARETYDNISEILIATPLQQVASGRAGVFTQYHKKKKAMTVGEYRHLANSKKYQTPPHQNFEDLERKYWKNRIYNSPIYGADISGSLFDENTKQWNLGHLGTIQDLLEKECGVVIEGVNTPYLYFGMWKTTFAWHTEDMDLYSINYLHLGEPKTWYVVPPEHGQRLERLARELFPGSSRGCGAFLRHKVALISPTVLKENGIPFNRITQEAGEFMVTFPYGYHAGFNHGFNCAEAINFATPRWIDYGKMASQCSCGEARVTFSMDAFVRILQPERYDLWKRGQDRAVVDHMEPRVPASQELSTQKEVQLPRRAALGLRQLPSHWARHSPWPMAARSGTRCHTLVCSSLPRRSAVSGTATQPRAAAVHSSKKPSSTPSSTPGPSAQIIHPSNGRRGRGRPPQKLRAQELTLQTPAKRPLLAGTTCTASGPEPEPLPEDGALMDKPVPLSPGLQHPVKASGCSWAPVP
Description: Binding affinity to N-terminal His-6-tagged human KDM4D catalytic domain (1 to 342 residues) assessed as dissociation constant by isothermal titration calorimetry analysis. The procedure, abridged:
(§1)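 Human KDM4D catalytic domain (residues 1–342) expressed with N-terminal His6-tag, purified by metal affinity chromatography; tag removed by TEV protease for affinity tests, then size-exclusion. Protein concentration measured by A280. ITC at 20 °C in 10 mM HEPES pH 7.5, 0.5 M NaCl, 5% glycerol, 1 mM TCEP. Ligands diluted from DMSO stocks to 0.4–1% final DMSO, with protein DMSO-matched. Ligand titrated into protein in the cell in 13 or 19 injections of 2–3 μL, 180 s spacing, 5 s filter. Two or three runs per ligand. Thermodynamic parameters obtained by baseline adjustment, peak integration, heat normalization per mole of ligand, and fitting.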
(In general: Isothermal titration calorimetry measures the heat released or taken up as one component is titrated into another.)

Assay [2] deals with T2, Lysine-specific demethylase 4D (Homo sapiens) (UniProt Q6B0I6).
T2 sequence (whole entry): T1 sequence (Q6B0I6 whole entry)
Description: Binding affinity to N-terminal His-6-tagged human KDM4D catalytic domain (1 to 342 residues) assessed as change in enthalpy by isothermal titration calorimetry analysis. The procedure, abridged:
as §1

Assay [3] has as its target T2, Lysine-specific demethylase 4D (Homo sapiens). Description: Binding affinity to N-terminal His-6-tagged human KDM4D catalytic domain (1 to 342 residues) assessed as change in entropy by isothermal titration calorimetry analysis. In a few lines: as §1
For assay [4] the target is unchanged. In words: Binding affinity to N-terminal His-6-tagged human KDM4D catalytic domain (1 to 342 residues) assessed as change in gibbs free energy by isothermal titration calorimetry analysis. In a few lines: as §1

For orientation: Kd means the constant that tells how readily two partners part at equilibrium. As to `NNC(=O)[C@H](NC(=O)CCCCc1ccccc1)c1nnn[nH]1`, in assay [1], the Kd was 509 µM. In addition, in assay [2], the deltaH was determined as 8.5 kcal/mol. The -TdeltaS in assay [3] is -12.9 kcal/mol. For the same molecule, in assay [4], the deltaG was -4.42 kcal/mol.

`O=C(O)c1ccnc(NCCCO)c1`: the Kd in assay [1] came to 55.9 µM. Moreover, the deltaH in assay [2] was -1.65 kcal/mol. In addition, the -TdeltaS in assay [3] is -4.05 kcal/mol. Also, the deltaG in assay [4] is -5.7 kcal/mol.

For the molecule `CS(=O)(=O)NCCNc1cc(C(=O)O)ccn1`, the Kd in assay [1] was determined as 35.5 µM. Moreover, in assay [2], the deltaH was -4.6 kcal/mol. In assay [3], the -TdeltaS was -1.35 kcal/mol. In assay [4], the deltaG was -5.97 kcal/mol.

On to `O=C(NO)c1cc(-c2nnn[nH]2)ccn1`, for which the Kd in assay [1] was determined as 0.55 µM. Besides, the deltaH in assay [2] amounted to 5.3 kcal/mol. Moreover, the -TdeltaS in assay [3] is -13.7 kcal/mol. In assay [4], the deltaG was -8.4 kcal/mol.
